Measured values taken from the RNAGym collection of RNA variant scans (doi:10.1126/science.aae0568).
This sample holds only a part of the variants without activity.

B1: tRNA (parent)
chain: GUUCCGUUGGCGUAAUGGUAACGCGUCUCCCUCCUAAGGAGAAGACUGCGGGUUCGAGUCCCGUACGGAACG

Variants of: B1
Experiment: yeast fitness relative to wild type (ratio to wild type); higher = fitter; tRNA-Arg(CCU), competitive growth, 37 C, YPD
How it was run: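 Changes in genotype frequencies gave Darwinian fitness relative to wild type. Frequencies were read by 100-nucleotide paired-end sequencing of gene amplicons before and after pooled Saccharomyces cerevisiae strains, carrying tRNA-Arg(CCU) gene variants at the native locus, were competed in YPD at 37°C for 24 hours in six replicates. A genotype was kept only with ≥ 100 starting reads, and estimates < 0.5 were set to 0.5.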

GUUCCCUUGGCGUAAUGGUAACGCGUCUCCCUCCUAAGGAGAAGACUGCGAGUUCGAGUCCCGUACGGAGCG [G6C G51A A70G] and GUUCCCUUGGCGUAAUGGUAACGCGUCUCCCUCCUAAGGAGAAGACUGCGAGUUCGAGUCCCGUGUGGAACG [G6C G51A A65G C66U] cannot be ordered by yeast fitness: at most 0.5 for the first, at most 0.5 for the second.

Going from GUUCCCUUGGCGUAAUGGUAACGCGUCUCCCUCCUAAGGAGAAGACUGCGCGUUCGAGUCCCGUCCGGAACG [G6C G51C A65C] to GUUCCCUUGGCGUAAUGGUAACGCGUCUCCCUCCUAAGGAGAAGACUGCCGGCUUGAGUCCCGUACGGAACG [G6C G50C U53C C55U], the yeast fitness falls from 0.579 to at most 0.5.

GUUCCCCUGGCGUGAUGGUCACGCGUCUCCCUCCUAAGGAGAAGACUGCGGGUUCGCGUCCCGUACGGAACG [G6C U7C A14G A20C A57C] and GUUCCCCUGGCGUAAUGGUAACCAGUCUCCCUCCUAAGGAGAAGACUGUGGGUUCGAGUACCGUACGGAACG [G6C U7C G23C C24A C49U C60A] cannot be ordered by yeast fitness: at most 0.5 for the first, at most 0.5 for the second.

Compared with GUUCCCUCGGUGUAAUGGUAACGCGUCUCCCUCCUAAGCAGAAGACUGCGGGUUAGAGUCCCGUACGGAACG [G6C U8C C11U G39C C55A], GUUCCCUUGGCGUAAUGGUAACGCGUCUCCCUCCUAAGGAGAAGACUGCGGGUUCGACUCACGUACGGAACG [G6C G58C C61A] is higher in yeast fitness: at most 0.5 for the first, 0.528 for the second.

Going from GUUCCCUCGGCGUAAUGGUGACGCGUCUCCCUCCUAAGGAGAAGACUGCAGGUUCGUGUCCCGUACGGAACG [G6C U8C A20G G50A A57U] to GUUCCCGUGGCGUAAUGGUAACGCGUCUCCCUCCUAAGGAGAAGACUGCGGGUUCGAGUCCCGUACGGAACG [G6C U7G], the yeast fitness rises from at most 0.5 to 0.725.

Compared with GUUCCCGUGGCGUAAGGGUAACGCGUCUCCCUCCUAAGGAGAGGACUGCGGGUUCGAGUCCCGUACGGAACG [G6C U7G U16G A43G], GUUCCCUCGGCGUAAUGGUAACGCGUCUCCCUCCUAAGGAGAUGACUGCGGGUUCGAGCCCCGUACGGAACG [G6C U8C A43U U59C] is lower in yeast fitness: 0.707 for the first, at most 0.5 for the second.

Going from GUUCCCGUGGCGUAAUGGAAACGCGUGUCCCUCCUAAGGAGAAGACUGCGGGUUCGAGUCCCGUACUGAACG [G6C U7G U19A C27G G67U] to GUUCCCUUGGCGUAAUGGUAACGCGUCUCCCUCCUAAGGAGAAGACUGCAGGUUCGAGUCCCGUACGGAACG [G6C G50A], the yeast fitness rises from at most 0.5 to 0.865.

Going from GUUCCCGUGGCGUAAUGGUAACGGGUCUCCCUCUUAAGGAGAAGACUGCGGGCUGGAGUCCAGUACGGAACG [G6C U7G C24G C34U U53C C55G C62A] to GUUCCCUUGGCGUAAUGGUAACGCGUCUCCCUCCUAAGGAGAAGACUGCAGGUUCGAGUCCCGUACAGAACG [G6C G50A G67A], the yeast fitness rises from at most 0.5 to 0.606.

Going from GUUCCCUUGGCGUAAUGGUAACGCGUCUCCCUCCUAAGGAGAAGACUGCGCGUUCGAGUCCCGUACGGAACG [G6C G51C] to GUUCCCAUGGCGUAAUGGUAACGCGUUUCCCUCCUAAGGAGAAGACUGCGGGUUCGAGUCCCGUACGGAACG [G6C U7A C27U], the yeast fitness falls from 0.596 to at most 0.5.

Compared with GUUCCCUUGGCGUAAUGGUAACGCGUCUCCCUCCUAAGGAGAAGACUGCGCGUUCGGGUCUCGUCCGGAACG [G6C G51C A57G C61U A65C], GUUCCCUCGGCGUAAUGGUAAUGCGUCUCCCUCCUAAGGAGAAGACUGCGGGUUCGAGUCCCGUACGGAACG [G6C U8C C22U] is higher in yeast fitness: at most 0.5 for the first, 0.526 for the second.

First: GUUCCCUAGGCGUAAUGGUAAUGCGUCUCCCUCCUAAGGAGAAGACUGCGGGUUCGAGUCGCGUACGGAACG [G6C U8A C22U C61G]
Second: GUUCCCUAGGCGUAAUGGUAAUGCGUCUCCCUCCUAAGGAGAAGACUGCGGGUUCGAGCCCCGUACGGAACG [G6C U8A C22U U59C]
The yeast fitness of the first is higher: 0.501 for the first, at most 0.5 for the second.

Compared with GUUCCCUCGGCGUGAUGGUAACGCGUCUCCCUCCUAAGGAGAAGACUGCGGGUUCGAGUCCCGUACGGAACG [G6C U8C A14G], GUUCCCCUGGCGUAAUGGUAACGCGUCUCCAUCCUAAGGAGAAGACUGCGGGUUCGAGUCCCGUACGGAACG [G6C U7C C31A] is lower in yeast fitness: 0.522 for the first, at most 0.5 for the second.

GUUCCCUUGGCGUAAUGGUAACGCGUCUCCCUCCUAAGGAGAAGACUGCGGGUUCGAGUCCCGUACGAAACG [G6C G68A] and GUUCCCUCGGCGUAAUGGUAACGCGUCUCCCUCCUAAGGAGAAGACUGCGGGUUCGAGUCCCGUACGGAACG [G6C U8C] are the same in yeast fitness: 0.662 for the first, 0.662 for the second.

Going from GUUCCCCUGGCAUAAUGGUAACGUGUCUGCCUCCUAAGGAGAAGACUGCCGGUUCGAGUCCCGUAUGGAACG [G6C U7C G12A C24U C29G G50C C66U] to GUUCCCGUGGCGUAAGGGUAACGCGUCUCCCUCCUAAGGAGAGGACUGCGGGUUCGAGUCCCGUCCGGAACG [G6C U7G U16G A43G A65C], the yeast fitness rises from at most 0.5 to 0.805.

Compared with GUUCCCUUGGCGUAAUGGUAACGCGUCUCCCUCCUAAGGAGAAGACUGCGGGUUCGAGUCCCCUACGGAACG [G6C G63C], GUUCCCUUGGCGUAAUGGUAACGCGUCUCCCUCCUAAGGAGAAGACUGCGGGUUCGAGUCCCAUACGGAACG [G6C G63A] is higher in yeast fitness: 0.689 for the first, 0.911 for the second.

GUUCCCCUCGCGUAAUGGUAACGCGUCUCCCUCCUAAGGAGAAGACUGUGGGUUCGAGUCCCGUACGGAACG [G6C U7C G9C C49U] and GUUCCCGUGGCGUAAUGGUAACGUGUAUCCCUCCUAAGGAGAAGACUGCGGGUUCGAGUUCCGUACGGAACG [G6C U7G C24U C27A C60U] cannot be ordered by yeast fitness: at most 0.5 for the first, at most 0.5 for the second.

Going from GUUCCCUUGGCGUAAUGGUAACGCGUCUCCCUCCUAAGGAGAAGACUGCGGGUUCGACUCCCGAACGGAACG [G6C G58C U64A] to GUUCCCGUGGCGUAAUCGUAACGCGUCUCCCUCCUAAGGAGAAGACUGCGGGUUCGAGUCCCGUACGGAACG [G6C U7G G17C], the yeast fitness falls from 0.529 to 0.525.

Going from GUUCCCUUGGCGUAAUGGUAACGCGUCUCCCUCCUAAGGAGAAGACUGCGGCUUCGAGUCACGUACGGAACG [G6C G52C C61A] to GUUCCCUUGGCGUAAUGGUAACGCGUCUCCCUCCUAAGGAGAAGACUGCGGGUUCGAGUCCCGUACCGAACG [G6C G67C], the yeast fitness rises from at most 0.5 to 0.75.

First: GUUCCCUUGGCGUAAUGGUAACGCGUCUCCCUCCUAAGGAGAAGACUGCGGGUUCGAGUCCCGUACUGAACG [G6C G67U]
Second: GUUCCCUUGGCGUAAUGGUAACGCGUCUCCCUCCUAAGGAGAAGACUGCGGGUUCGAGUCCCGUACAGAACG [G6C G67A]
The yeast fitness of the first is lower: 0.844 for the first, 0.874 for the second.
